Blank lines part the entries; values can stand above or below the compound they belong to.
Legend:
Assay type in all cases: ADME
Liver microsome [1] = assay: Drug metabolism in human liver microsomes assessed as 17-epiestriol-17-glucuronide formation after 15 to 60 mins by Michaelis-Menten equation analysis in presence of UDPGA
Summary of the method: (§1)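 Pooled human liver microsomes (30 donors), 0.5 or 10 µg, with alamethicin at 5% of total protein. Incubated with 50 mM phosphate pH 7.4, 10 mM MgCl₂, 5 mM UDPGA and 10% DMSO for 15–60 min at 37°C. Each glucuronide regioisomer quantified by HPLC, in triplicate, with substrate consumption at or below 10%.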

[2] = biological target: UDP-glucuronosyltransferase 1A10 (Homo sapiens, UniProt Q9HAW8, F93G); assay: Drug metabolism assessed as human UGT1A10 F93G mutant-mediated 13-epiestradiol-3-glucuronide formation at 200 uM after 15 to 60 mins by HPLC analysis in presence of UDPGA
Summary of the method: (§2)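 Screening at a single substrate concentration of 200 μM, in triplicate. The reaction used 5 or 50 µg of UGT-enriched insect cell membranes in 50 mM phosphate pH 7.4 with 10 mM MgCl₂ and 5 mM UDPGA, 10% final DMSO. Incubation was 15–60 min at 37°C. Perchloric acid stopped the reaction and supernatants were analysed by HPLC. Controls lacked UDPGA. Rates were normalized to relative UGT expression level.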

[3] = biological target: T1, UDP-glucuronosyltransferase 2A1 (Homo sapiens, UniProt P0DTE4); assay: Drug metabolism assessed as recombinant human C-terminal His-tagged UGT2A1-mediated 16-epiestriol-17-glucuronide formation at 200 uM after 15 to 60 mins by HPLC analysis in presence of UDPGA; conditions: recombinant enzyme; summary of the method: as §2
T1 sequence (P0DTE4 whole entry): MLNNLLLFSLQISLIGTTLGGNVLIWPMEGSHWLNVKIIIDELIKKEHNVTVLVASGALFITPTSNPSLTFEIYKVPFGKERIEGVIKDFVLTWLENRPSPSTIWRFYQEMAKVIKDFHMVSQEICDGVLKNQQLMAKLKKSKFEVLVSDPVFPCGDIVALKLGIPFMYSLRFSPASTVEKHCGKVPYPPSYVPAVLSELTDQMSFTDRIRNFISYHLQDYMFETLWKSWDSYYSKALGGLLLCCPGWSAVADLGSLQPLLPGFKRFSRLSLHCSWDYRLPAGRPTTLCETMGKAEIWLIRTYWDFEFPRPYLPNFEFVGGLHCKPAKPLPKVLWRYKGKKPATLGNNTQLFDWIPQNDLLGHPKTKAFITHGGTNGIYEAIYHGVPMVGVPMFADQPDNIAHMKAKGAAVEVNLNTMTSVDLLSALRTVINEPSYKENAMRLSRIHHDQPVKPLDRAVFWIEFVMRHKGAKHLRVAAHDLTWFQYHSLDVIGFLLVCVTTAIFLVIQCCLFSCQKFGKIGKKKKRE

Liver microsome [4] = assay: Drug metabolism in human liver microsomes assessed as estriol-3-glucuronide formation after 15 to 60 mins by Michaelis-Menten equation analysis in presence of UDPGA; summary of the method: as §1
[5] = biological target: T2, UDP-glucuronosyltransferase 1A1 (Homo sapiens, UniProt P22309); assay: Drug metabolism assessed as recombinant human C-terminal His-tagged UGT1A1-mediated estriol-3-glucuronide formation at 200 uM after 15 to 60 mins by HPLC analysis in presence of UDPGA; conditions: recombinant enzyme; summary of the method: as §2
T2 sequence (P22309 whole entry): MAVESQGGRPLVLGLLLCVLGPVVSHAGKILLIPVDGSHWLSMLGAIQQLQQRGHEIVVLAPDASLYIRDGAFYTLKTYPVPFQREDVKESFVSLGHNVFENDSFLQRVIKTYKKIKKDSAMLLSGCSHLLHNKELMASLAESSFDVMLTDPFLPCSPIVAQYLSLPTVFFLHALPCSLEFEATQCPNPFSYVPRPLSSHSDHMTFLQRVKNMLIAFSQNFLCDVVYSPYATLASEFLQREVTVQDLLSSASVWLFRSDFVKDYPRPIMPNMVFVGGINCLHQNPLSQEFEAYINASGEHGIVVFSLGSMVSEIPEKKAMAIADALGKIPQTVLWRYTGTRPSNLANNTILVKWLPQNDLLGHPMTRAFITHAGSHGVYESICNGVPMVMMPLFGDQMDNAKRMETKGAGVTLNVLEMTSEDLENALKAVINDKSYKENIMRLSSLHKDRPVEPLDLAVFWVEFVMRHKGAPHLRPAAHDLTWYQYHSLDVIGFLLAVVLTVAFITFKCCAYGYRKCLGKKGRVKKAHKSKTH

[6] = biological target: T3, UDP-glucuronosyltransferase 1A4 (Homo sapiens, UniProt P22310); assay: Drug metabolism assessed as recombinant human C-terminal His-tagged UGT1A4-mediated estriol-16-glucuronide formation after 15 to 60 mins by Michaelis-Menten equation analysis in presence of UDPGA; conditions: recombinant enzyme
T3 sequence (P22310 whole entry): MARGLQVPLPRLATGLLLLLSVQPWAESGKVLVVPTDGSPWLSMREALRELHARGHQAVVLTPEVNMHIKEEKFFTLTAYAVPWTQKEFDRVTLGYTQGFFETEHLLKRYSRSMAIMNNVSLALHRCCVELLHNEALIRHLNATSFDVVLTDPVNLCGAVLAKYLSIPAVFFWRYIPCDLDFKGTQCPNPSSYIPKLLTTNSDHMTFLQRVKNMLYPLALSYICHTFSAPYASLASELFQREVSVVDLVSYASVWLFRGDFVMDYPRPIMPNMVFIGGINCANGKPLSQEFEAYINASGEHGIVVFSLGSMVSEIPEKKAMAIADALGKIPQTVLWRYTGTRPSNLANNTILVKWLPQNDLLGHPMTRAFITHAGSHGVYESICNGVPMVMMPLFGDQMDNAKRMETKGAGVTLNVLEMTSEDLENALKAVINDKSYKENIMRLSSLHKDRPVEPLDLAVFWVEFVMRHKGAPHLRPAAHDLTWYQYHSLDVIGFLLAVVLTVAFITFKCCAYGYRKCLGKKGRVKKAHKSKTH

UDP-glucuronosyltransferase 1A10, sequence (Q9HAW8 26-530 F93G limits assumed): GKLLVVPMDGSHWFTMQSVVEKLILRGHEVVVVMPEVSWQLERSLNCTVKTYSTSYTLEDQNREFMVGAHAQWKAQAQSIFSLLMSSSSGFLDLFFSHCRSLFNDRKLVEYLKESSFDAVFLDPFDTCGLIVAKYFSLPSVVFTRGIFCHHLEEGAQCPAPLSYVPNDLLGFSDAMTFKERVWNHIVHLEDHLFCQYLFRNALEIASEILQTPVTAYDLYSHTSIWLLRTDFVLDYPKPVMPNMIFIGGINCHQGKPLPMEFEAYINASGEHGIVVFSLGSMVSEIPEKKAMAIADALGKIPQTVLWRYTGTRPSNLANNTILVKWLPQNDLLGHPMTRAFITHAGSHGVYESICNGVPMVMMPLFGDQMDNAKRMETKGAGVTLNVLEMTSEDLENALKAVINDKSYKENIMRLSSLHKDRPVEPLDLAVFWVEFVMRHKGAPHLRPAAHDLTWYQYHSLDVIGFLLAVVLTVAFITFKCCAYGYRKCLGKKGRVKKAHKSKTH

Km (Liver microsome [1]): 21 µM
Vmax (Liver microsome [1]): 5425 pmol/min/mg
Compound: C[C@]12CC[C@@H]3c4ccc(O)cc4CC[C@H]3[C@@H]1C[C@@H](O)[C@H]2O

Drug metabolism [2]: metabolite_detected
Compound: C[C@@]12CC[C@@H]3c4ccc(O)cc4CC[C@H]3[C@@H]1CC[C@@H]2O

Drug metabolism [3]: metabolite_detected
Compound: C[C@]12CC[C@@H]3c4ccc(O)cc4CC[C@H]3[C@@H]1C[C@H](O)[C@@H]2O [EPIESTRIOL]

Km (Liver microsome [4]): 313 µM
Vmax (Liver microsome [4]): 95 pmol/min/mg
Drug metabolism [5]: metabolite_detected
Drug metabolism [6]: 4 pmol/min/mg
Compound: C[C@]12CC[C@@H]3c4ccc(O)cc4CC[C@H]3[C@@H]1C[C@@H](O)[C@@H]2O [ESTRIOL]
